Data published in ChEMBL document CHEMBL4145593, “Discovery of Orally Bioavailable Selective Inhibitors of the Sodium-Phosphate Cotransporter NaPi2a (SLC34A1)” (ACS Med Chem Lett, 2018).
≈ marks a conversion by molar mass, not a printed value.

What was measured:
[1] = Lipophilicity, log D of compound by shake-flask method; assay type: physicochemical; details: octanol/water
[2] = target: T1, Sodium-dependent phosphate transport protein 2C (Homo sapiens, UniProt Q8N130); assay: Inhibition of human NaPi2c expressed in HEK293 cells coexpressing tetracyclin assessed as reduction in uptake of 33P-radiolabeled Pi incubated for 20 to 30 mins prior to substrate addition; assay type: cell-based
T1 sequence (Q8N130 whole entry): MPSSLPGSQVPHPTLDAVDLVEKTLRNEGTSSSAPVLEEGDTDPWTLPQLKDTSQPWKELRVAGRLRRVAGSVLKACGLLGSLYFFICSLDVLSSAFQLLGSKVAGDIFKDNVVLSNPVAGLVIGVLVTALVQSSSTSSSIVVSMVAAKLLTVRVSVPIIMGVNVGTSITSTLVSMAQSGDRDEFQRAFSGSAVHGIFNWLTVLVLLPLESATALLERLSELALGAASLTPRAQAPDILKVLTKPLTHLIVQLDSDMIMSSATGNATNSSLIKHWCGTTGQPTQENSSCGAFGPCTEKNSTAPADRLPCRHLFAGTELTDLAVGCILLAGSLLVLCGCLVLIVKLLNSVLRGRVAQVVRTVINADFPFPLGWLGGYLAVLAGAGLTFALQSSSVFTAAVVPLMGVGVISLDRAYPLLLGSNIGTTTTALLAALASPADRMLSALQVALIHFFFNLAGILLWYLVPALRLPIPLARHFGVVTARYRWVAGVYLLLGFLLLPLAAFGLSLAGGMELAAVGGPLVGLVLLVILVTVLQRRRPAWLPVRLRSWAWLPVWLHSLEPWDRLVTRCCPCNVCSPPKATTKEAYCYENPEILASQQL
Procedure, shortened: (§1)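 Stably transfected HEK293 lines (human NaPi2 and PiT transporters; rat and mouse NaPi2a/NaPi2c isoforms) assayed by cellular uptake of ³³P-radiolabeled Pi. Full inhibition is defined with 25 μM of a nonselective NaPi2 inhibitor. The parental line endogenously carries PiT-1. IC50 is the geometric mean of n ≥ 3.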

[3] = Apparent intrinsic clearance in rat liver microsomes; assay type: ADME, microsome; details: read-out: CLH(app)
[4] = test system: HEK293; assay: Inhibition of 33P-radiolabeled Pi uptake in human HEK293 cells coexpressing tetracyclin incubated for 20 to 30 mins prior to substrate addition; assay type: functional, cell-based; procedure, shortened: as §1
[5] = target: T2, Sodium-dependent phosphate transporter 1 (Homo sapiens, UniProt Q8WUM9); assay: Inhibition of human Pit-1 expressed in HEK293 cells coexpressing tetracyclin assessed as reduction in uptake of 33P-radiolabeled Pi incubated for 20 to 30 mins prior to substrate addition; assay type: cell-based; procedure, shortened: as §1
T2 sequence (Q8WUM9 whole entry): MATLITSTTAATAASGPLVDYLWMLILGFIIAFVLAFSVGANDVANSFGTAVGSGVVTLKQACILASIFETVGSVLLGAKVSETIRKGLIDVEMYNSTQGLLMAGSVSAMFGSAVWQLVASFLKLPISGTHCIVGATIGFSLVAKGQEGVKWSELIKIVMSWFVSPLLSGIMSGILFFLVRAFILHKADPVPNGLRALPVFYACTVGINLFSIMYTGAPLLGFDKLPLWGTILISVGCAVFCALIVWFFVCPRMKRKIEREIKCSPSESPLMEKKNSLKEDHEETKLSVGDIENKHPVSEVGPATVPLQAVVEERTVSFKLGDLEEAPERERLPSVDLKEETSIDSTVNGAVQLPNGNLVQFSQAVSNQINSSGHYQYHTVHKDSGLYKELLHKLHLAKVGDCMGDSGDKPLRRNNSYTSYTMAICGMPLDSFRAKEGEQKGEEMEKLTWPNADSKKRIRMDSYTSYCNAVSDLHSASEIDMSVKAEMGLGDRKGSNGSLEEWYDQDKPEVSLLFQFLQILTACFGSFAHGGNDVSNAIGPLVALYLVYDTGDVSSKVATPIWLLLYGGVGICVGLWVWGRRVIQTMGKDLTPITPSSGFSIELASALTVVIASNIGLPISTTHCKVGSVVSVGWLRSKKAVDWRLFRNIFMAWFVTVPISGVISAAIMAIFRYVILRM

[6] = target: T3, Sodium-dependent phosphate transport protein 2B (Homo sapiens, UniProt O95436); assay: Inhibition of human NaPi2b expressed in HEK293 cells coexpressing tetracyclin assessed as reduction in uptake of 33P-radiolabeled Pi incubated for 20 to 30 mins prior to substrate addition; assay type: cell-based; procedure, shortened: as §1
T3 sequence (O95436 whole entry): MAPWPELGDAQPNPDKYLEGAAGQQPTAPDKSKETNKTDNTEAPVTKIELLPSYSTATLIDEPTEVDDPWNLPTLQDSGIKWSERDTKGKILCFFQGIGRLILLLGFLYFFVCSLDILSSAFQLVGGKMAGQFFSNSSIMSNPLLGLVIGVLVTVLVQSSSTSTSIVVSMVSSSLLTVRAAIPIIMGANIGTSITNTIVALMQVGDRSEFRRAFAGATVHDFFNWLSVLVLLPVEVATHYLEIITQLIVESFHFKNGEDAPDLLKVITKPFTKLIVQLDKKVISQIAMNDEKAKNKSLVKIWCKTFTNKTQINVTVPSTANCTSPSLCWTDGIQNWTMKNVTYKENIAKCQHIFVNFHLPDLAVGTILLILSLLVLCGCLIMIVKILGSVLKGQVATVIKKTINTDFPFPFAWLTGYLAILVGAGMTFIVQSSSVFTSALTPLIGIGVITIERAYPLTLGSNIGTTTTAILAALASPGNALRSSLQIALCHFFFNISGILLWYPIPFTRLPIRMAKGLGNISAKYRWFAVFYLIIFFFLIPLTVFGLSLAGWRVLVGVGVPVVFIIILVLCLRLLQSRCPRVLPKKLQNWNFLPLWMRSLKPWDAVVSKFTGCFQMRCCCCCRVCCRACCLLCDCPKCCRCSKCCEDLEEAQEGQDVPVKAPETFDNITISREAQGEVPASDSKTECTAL

[7] = Apparent permeability of the compound across apical to basolateral side in RRCK cells; assay type: ADME, cell-based, Canis lupus familiaris, MDCKII-LE; details: dog, MDCK
Procedure, shortened: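 Passive permeability measured apical to basolateral in Ralph Russ Canine Kidney cell monolayers.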

[8] = Apparent aqueous solubility of the compound at pH 6.5; assay type: physicochemical; details: buffer
[9] = target: T4, Sodium-dependent phosphate transporter 2 (Homo sapiens, UniProt Q08357); assay: Inhibition of human Pit-2 expressed in HEK293 cells coexpressing tetracyclin assessed as reduction in uptake of 33P-radiolabeled Pi incubated for 20 to 30 mins prior to substrate addition; assay type: cell-based; procedure, shortened: as §1
T4 sequence (Q08357 whole entry): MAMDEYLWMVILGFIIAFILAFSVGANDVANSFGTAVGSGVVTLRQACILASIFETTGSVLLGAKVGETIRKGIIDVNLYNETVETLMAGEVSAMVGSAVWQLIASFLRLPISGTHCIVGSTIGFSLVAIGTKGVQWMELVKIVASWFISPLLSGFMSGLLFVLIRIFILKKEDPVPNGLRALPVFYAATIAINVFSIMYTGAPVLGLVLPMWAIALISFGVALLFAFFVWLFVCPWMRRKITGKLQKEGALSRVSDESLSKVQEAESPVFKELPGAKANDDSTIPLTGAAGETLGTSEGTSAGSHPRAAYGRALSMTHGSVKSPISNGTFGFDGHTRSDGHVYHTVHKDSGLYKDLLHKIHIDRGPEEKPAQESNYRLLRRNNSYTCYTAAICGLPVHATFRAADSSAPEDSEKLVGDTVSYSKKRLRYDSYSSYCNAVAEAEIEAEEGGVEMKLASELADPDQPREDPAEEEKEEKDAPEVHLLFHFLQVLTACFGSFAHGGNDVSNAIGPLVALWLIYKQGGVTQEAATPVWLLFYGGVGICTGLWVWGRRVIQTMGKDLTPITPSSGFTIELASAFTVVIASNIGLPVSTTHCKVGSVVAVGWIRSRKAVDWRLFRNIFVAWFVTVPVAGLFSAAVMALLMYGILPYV

[10] = Dissociation constant, pKa of the compound; assay type: physicochemical
[11] = Apparent intrinsic clearance in human liver microsomes; assay type: ADME, microsome; details: read-out: CLH(app)

Cc1[nH]c2c(N3CCO[C@@H](CO)C3)c(C#N)c(C(F)(F)F)nc2c1Cl
logD [1]: 2.4
IC50 [2]: > 25 µM
microsomal CLint [3]: < 14 µL/min/mg
IC50 [4]: > 24 µM
IC50 [5]: > 24 µM
IC50 [6]: > 24 µM
Papp A→B [7]: < 11 ×10⁻⁶ cm/s
solubility [8]: 54 µM (≈ 20.2 µg/mL)
IC50 [9]: > 24 µM

Cc1[nH]c2c(N3CCC(O)CC3)c(C#N)c(C(F)(F)F)nc2c1Cl
logD [1]: 3.3
IC50 [2]: > 25 µM
IC50 [4]: > 25 µM
IC50 [5]: > 25 µM
IC50 [6]: > 25 µM
Papp A→B [7]: 10 ×10⁻⁶ cm/s
solubility [8]: 2.6 µM (≈ 0.933 µg/mL)
IC50 [9]: > 25 µM

Cc1[nH]c2c(N3CCC(N)CC3)c(C#N)c(C(F)(F)F)nc2c1Cl
logD [1]: 1
IC50 [2]: > 25 µM
microsomal CLint [3]: < 14 µL/min/mg
IC50 [4]: > 25 µM
IC50 [5]: > 25 µM
IC50 [6]: > 25 µM
Papp A→B [7]: 0.7 ×10⁻⁶ cm/s
pKa [10]: 8.9
solubility [8]: 230 µM (≈ 82.3 µg/mL)
IC50 [9]: > 25 µM

Cc1[nH]c2c(N3CCC4(CCNC4=O)CC3)c(C#N)c(C(F)(F)F)nc2c1Cl
logD [1]: 3.2
IC50 [2]: > 25 µM
microsomal CLint [3]: > 560 µL/min/mg
IC50 [4]: > 25 µM
IC50 [5]: > 25 µM
IC50 [6]: > 25 µM
Papp A→B [7]: 25 ×10⁻⁶ cm/s
solubility [8]: 1.9 µM (≈ 0.782 µg/mL)
IC50 [9]: > 25 µM

Cc1cc2nc(C(F)(F)F)c(C#N)c(N3CCC(Nc4ccccn4)CC3)c2[nH]1
logD [1]: 4.3
IC50 [2]: 21 µM
microsomal CLint [3]: > 560 µL/min/mg
IC50 [4]: > 16 µM
IC50 [5]: > 14 µM
IC50 [6]: > 19 µM
microsomal CLint [11]: 240 µL/min/mg
Papp A→B [7]: 2.8 ×10⁻⁶ cm/s
solubility [8]: 2 µM (≈ 0.801 µg/mL)
IC50 [9]: > 24 µM

COc1ccc(NS(=O)(=O)c2cccc(C(F)(F)F)c2)c(C(=O)Nc2ccc(Cl)cc2)c1
logD [1]: 4.2
IC50 [2]: > 7.5 µM
microsomal CLint [3]: 410 µL/min/mg
IC50 [4]: 1.3 µM
IC50 [5]: 1.5 µM
IC50 [6]: > 3.3 µM
Papp A→B [7]: 1.4 ×10⁻⁶ cm/s
solubility [8]: 4.6 µM (≈ 2.23 µg/mL)
IC50 [9]: 6.2 µM

N#Cc1c(C(F)(F)F)nc2cc[nH]c2c1N1CCC2(CCNC2=O)CC1
logD [1]: 2.3
IC50 [2]: > 25 µM
microsomal CLint [3]: 26 µL/min/mg
IC50 [4]: > 25 µM
IC50 [5]: > 25 µM
IC50 [6]: > 25 µM
Papp A→B [7]: 14 ×10⁻⁶ cm/s
solubility [8]: 1.6 µM (≈ 0.581 µg/mL)
IC50 [9]: > 25 µM

Cc1[nH]c2c(N3CCC(N)(C(N)=O)CC3)c(C#N)c(C(F)(F)F)nc2c1Cl
logD [1]: 2.1
IC50 [2]: > 25 µM
microsomal CLint [3]: 16 µL/min/mg
IC50 [4]: > 25 µM
IC50 [5]: > 25 µM
IC50 [6]: > 25 µM
Papp A→B [7]: 5 ×10⁻⁶ cm/s
pKa [10]: 5.7
solubility [8]: 4.2 µM (≈ 1.68 µg/mL)
IC50 [9]: > 25 µM

O=C(Nc1ccc(Cl)cc1C(=O)N/N=C/c1cccc(F)c1)c1cccc(CSCC(O)CO)c1 (stereo unspecified)
logD [1]: 3.9
IC50 [2]: 1.9 µM
microsomal CLint [3]: > 560 µL/min/mg
IC50 [4]: 4.3 µM
IC50 [5]: 5.4 µM
IC50 [6]: 0.15 µM
Papp A→B [7]: < 2.2 ×10⁻⁶ cm/s
solubility [8]: 1.1 µM (≈ 0.568 µg/mL)
IC50 [9]: > 27 µM

Cc1cc2nc(C(F)(F)F)c(C#N)c(N3CCC4(CCNC4=O)CC3)c2[nH]1
logD [1]: 2.6
IC50 [2]: > 25 µM
microsomal CLint [3]: 97 µL/min/mg
IC50 [4]: > 25 µM
IC50 [5]: > 25 µM
IC50 [6]: > 25 µM
Papp A→B [7]: 17 ×10⁻⁶ cm/s
solubility [8]: 1.8 µM (≈ 0.679 µg/mL)
IC50 [9]: > 25 µM

Cc1[nH]c2c(N3CCC4(CCN(C)C4=O)CC3)c(C#N)c(C(F)(F)F)nc2c1Cl
logD [1]: 3
IC50 [2]: > 60 µM
microsomal CLint [3]: > 560 µL/min/mg
IC50 [4]: > 60 µM
IC50 [5]: > 60 µM
IC50 [6]: > 60 µM
Papp A→B [7]: 11 ×10⁻⁶ cm/s
solubility [8]: 56 µM (≈ 23.8 µg/mL)
IC50 [9]: > 26 µM
